The record followed here is ChEMBL document CHEMBL3994606, “Ring-opened tetrahydro-γ-carbolines display cytotoxicity and selectivity with histone deacetylase isoforms” (Eur J Med Chem, 2017).

Calls of active or inactive are those of the source. The calls are words filed in the database; no cut-off is given here. A value given as a limit tells only on which side of the number the result lay.

For assay [1], the system named is HCT-116. The assay is described as follows: Induction of apoptosis in human HCT116 cells assessed as increase in cleaved caspase 3 levels at 1.25 to 2.5 uM after 48 hrs Western blot method. It counts as functional, cell-based.
Assay [2] concerns A549. In words: Antiproliferative activity against human A549 cells after 48 hrs by SRB assay. The assay is classed as functional. The following applies: A549, 48 h. The essentials:
(§1)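 Cells seeded at 3-5 x 10³ cells/well. A T0 plate was fixed with 10% TCA at drug addition, and the rest were incubated 48 h with compound or DMSO, then TCA-fixed and stained with 0.4% SRB in 1% AcOH. Dye was extracted with 10 mM trizma base and read at 515 nm.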
Background: The SRB assay estimates cell density from bound dye.

The subject of assay [3] is HCT-116. In words: Induction of apoptosis in human HCT116 cells assessed as increase in cleaved PARP levels at 1.25 to 2.5 uM after 48 hrs Western blot method. It counts as functional, cell-based.
Assay [4] concerns HCT-116. The assay is described as follows: Cell cycle arrest in human HCT116 cells assessed as accumulation at sub-G1 phase at 5 uM after 48 hrs by propidium iodide staining-based flow cytometric method. It counts as functional. The essentials:
(§2)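 HCT116 cells treated 48 h, then fixed overnight in 75% EtOH at -20 °C and washed in cold PBS. They were incubated 30 min at room temperature in 0.1 M phosphate-citric acid buffer (pH 7.8) and stained with propidium iodide buffer containing 0.1% Triton X-100 and RNase A. The sub-G1 fraction was measured by flow cytometry.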

The test system of assay [5] is HCT-116. In words: Antiproliferative activity against human HCT116 cells after 48 hrs by SRB assay. The assay is classed as functional. The note with it: HCT-116, 48 h. An outline of the steps:
as §1

Assay [6] relates to PC-3. In words: Antiproliferative activity against human PC3 cells after 48 hrs by SRB assay. The assay is classed as functional. The following applies: PC-3, 48 h. An outline of the steps:
as §1

In assay [7] the test system is HCT-116. In words: Anticlonogenic activity against human HCT116 cells after 24 hrs by crystal violet staining-based assay. The assay is classed as functional, cell-based. The essentials:
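Cells exposed to a range of concentrations or DMSO vehicle for 24 h, washed, trypsinized and replated at 500 cells/well; after 14 days colonies were fixed and stained with 0.5% crystal violet in 70% EtOH. Colonies of more than 50 cells were counted, and survival fraction was taken relative to DMSO control.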

The target in assay [8] is Histone deacetylase 1 (Homo sapiens, UniProt Q13547). The assay is described as follows: Inhibition of full length human recombinant C-terminal FLAG-His-tagged HDAC1 expressed in Sf21 cells using RHKK(Ac) as substrate after 60 mins by fluorimetric method.
Histone deacetylase 1, sequence (Q13547 whole entry): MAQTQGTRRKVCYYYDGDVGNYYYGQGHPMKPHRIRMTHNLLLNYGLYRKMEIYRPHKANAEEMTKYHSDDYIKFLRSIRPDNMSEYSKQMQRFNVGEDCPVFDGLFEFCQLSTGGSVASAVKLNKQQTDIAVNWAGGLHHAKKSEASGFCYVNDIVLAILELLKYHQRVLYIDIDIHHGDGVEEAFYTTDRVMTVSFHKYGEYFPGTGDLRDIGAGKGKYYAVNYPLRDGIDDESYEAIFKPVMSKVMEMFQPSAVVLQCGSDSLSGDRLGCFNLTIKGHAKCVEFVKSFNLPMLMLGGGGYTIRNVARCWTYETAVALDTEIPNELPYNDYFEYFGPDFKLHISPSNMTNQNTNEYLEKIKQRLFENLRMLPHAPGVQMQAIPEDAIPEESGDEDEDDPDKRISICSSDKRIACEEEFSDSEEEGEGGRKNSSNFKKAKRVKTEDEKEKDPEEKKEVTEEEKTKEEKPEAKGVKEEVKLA
Assay [9] deals with T1, Protein deacetylase HDAC6 (Homo sapiens, UniProt Q9UBN7).
T1 sequence (Q9UBN7 whole entry): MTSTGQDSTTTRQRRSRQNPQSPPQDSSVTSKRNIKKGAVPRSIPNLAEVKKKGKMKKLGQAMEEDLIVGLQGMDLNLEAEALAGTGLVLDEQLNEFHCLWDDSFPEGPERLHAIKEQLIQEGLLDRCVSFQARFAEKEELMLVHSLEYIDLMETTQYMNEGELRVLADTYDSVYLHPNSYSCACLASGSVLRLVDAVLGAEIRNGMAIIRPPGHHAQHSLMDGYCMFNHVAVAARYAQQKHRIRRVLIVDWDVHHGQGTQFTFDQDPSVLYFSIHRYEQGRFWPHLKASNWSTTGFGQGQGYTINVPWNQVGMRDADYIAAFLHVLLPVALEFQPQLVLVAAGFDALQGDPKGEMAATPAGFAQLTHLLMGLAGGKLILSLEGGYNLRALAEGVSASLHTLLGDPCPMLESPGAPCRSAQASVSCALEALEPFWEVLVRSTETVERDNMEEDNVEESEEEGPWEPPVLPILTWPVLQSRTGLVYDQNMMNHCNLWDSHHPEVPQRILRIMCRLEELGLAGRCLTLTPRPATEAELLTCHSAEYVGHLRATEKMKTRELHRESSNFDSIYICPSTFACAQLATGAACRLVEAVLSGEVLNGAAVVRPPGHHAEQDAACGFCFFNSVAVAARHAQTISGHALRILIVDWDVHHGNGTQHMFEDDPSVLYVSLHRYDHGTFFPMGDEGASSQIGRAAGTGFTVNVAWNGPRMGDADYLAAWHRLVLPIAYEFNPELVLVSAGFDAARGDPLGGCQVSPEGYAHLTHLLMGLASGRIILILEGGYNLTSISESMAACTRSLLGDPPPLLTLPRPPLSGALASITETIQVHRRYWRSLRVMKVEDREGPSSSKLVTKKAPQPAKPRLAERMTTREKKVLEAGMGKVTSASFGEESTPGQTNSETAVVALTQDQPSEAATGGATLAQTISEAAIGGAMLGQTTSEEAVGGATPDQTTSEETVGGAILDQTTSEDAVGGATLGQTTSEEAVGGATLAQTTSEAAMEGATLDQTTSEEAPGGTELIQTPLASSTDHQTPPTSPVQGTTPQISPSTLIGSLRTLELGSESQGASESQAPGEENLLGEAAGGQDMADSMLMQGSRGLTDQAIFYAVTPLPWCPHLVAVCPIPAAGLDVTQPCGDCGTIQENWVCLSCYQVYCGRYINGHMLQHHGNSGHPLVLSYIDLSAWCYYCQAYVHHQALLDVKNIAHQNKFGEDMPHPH
The assay is described as follows: Inhibition of full length human recombinant N-terminal GST-tagged HDAC6 expressed in Sf9 cells using RHKK(Ac) as substrate after 90 mins by fluorimetric method.

The test system of assay [10] is HCT-116. The assay is described as follows: Cell cycle arrest in human HCT116 cells assessed as accumulation at sub-G1 phase after 48 hrs by propidium iodide staining-based flow cytometric method. The assay is classed as functional. An outline of the steps:
as §2

The species named for assay [11] is Homo sapiens. In words: Selectivity ratio of IC50 for full length human recombinant C-terminal GST-tagged HDAC2 to IC50 for full length human recombinant N-terminal GST-tagged HDAC6.
For assay [12], the target named is Histone deacetylase 2 (Homo sapiens, UniProt Q92769). In words: Inhibition of full length human recombinant C-terminal GST-tagged HDAC2 expressed in insect cells using RHKK(Ac) as substrate after 60 mins by fluorimetric method.
Histone deacetylase 2, sequence (Q92769 whole entry): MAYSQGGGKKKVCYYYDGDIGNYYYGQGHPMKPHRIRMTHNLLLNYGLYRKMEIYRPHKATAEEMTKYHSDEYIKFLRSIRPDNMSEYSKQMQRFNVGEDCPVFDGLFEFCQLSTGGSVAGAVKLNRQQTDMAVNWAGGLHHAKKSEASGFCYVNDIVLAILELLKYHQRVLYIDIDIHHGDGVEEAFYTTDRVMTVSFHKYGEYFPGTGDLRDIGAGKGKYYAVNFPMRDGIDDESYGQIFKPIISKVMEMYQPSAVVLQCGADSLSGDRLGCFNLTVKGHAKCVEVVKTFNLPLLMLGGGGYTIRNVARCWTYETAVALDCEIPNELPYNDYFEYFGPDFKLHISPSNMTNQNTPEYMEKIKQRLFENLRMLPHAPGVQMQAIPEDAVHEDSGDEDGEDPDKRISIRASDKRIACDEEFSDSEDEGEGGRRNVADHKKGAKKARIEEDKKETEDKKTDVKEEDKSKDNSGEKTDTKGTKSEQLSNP
The species entered for assay [13] is Homo sapiens. In words: Inhibition of class 1 HDAC in human HCT116 cells assessed as upregulation of acetylated histone H3 levels at 2.5 uM after 6 hrs by Western blot method. The assay is classed as cell-based. Background: A western blot detects proteins with antibodies after separation by electrophoresis.
The target of assay [14] is T2, Protein deacetylase HDAC6 (Homo sapiens) (UniProt Q9UBN7).
T2 sequence (whole entry): T1 sequence (Q9UBN7 whole entry)
In words: Inhibition of HDAC6 in human HCT116 cells assessed as upregulation of acetylated tubulin levels at 2.5 uM after 6 hrs by Western blot method. It counts as cell-based. The essentials:
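HCT116 cells treated 6 h with compound, then lysates probed by western blot for acetyl-tubulin, with ECL detection.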

The species entered for assay [15] is Homo sapiens. In words: Selectivity ratio of IC50 for full length human recombinant C-terminal FLAG-His-tagged HDAC1 to IC50 for full length human recombinant N-terminal GST-tagged HDAC6.

`CN1CCc2c(c3ccccc3n2Cc2ccc(C(=O)NO)cc2)C1` [TUBASTATIN A]: the result in assay [1] and in assay [3] was inactive. Further, the GI50 in assay [2], in assay [5] and in assay [6] was above 5000 nM throughout. In addition, the result in assay [4] was Active.

Consider `Cc1c(CN(C)C)c2ccccc2n1S(=O)(=O)c1ccc(/C=C/C(=O)NO)cc1`, for which the Activity result in assay [7] and in assay [10] was “Dose-dependent effect” in each case. Besides, the result in assay [1] and in assay [3] was Active. Also, the figures for the GI50 in [2], in assay [5] and in assay [6] were 1560 nM, 550 nM and 700 nM, respectively. Moreover, the 50% inhibitory concentration (IC50) (as a rule, the point on the concentration scale where inhibition reaches its midpoint) in assay [8] turned out to be 4010 nM; in assay [9], 63 nM; in assay [12], 1270 nM. Also, the Ratio IC50 worked out at 20 in assay [11] and 63 in assay [15]. In assay [13], the “Acetylated histone H3 upregulation (qualitative)” value was “inactive”. In [14], the “Acetylated tubulin upregulation (qualitative)” value is “Active”.
